We go through 16 compounds from PubChem BioAssay.

A short description of test [1]: Her2 expression decrease, cell viability multiplex – SKBR3 breast tumor cells, AlphaScreen, ATP viability, primary screen (AID 461).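 As to Her2 level: lower value means less Her2 protein in the cells.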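 As to viability: percent of carrier control wells set as 100% viability.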 Conditions: SKBR3 Her2 protein level, 18-24 h, measured here: SKBR3 viability, ATP luminescence, at 10 µM.
The target of test [2] is Receptor tyrosine-protein kinase erbB-2 (Homo sapiens) (UniProt P04626). The description is as above. Particulars: 18-24 h, at 10 µM, stronger effect = lower value.
A short description of test [3]: reduced viability of SK-BR-3 breast cancer cells – cell-based, 24 h, human, pilot screen (AID 572;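 active = viability at or below 10% of carrier control in both of two separate runs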;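 also: compound exposure lasted between 18 and 24 h rather than exactly 24 h; 100% = carrier-treated control wells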). Particulars: SK-BR-3 viability, CellTiter-Glo luminescence, at 10 µM, stronger effect = lower value.
Test [4] in a line: HUVEC growth inhibition – cell-based, human, primary screen (AID 575;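 active = viability at or below 30% in both replicate assays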;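 also: 100% = median of untreated cell wells with 0.1% DMSO on each plate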). Particulars: HUVEC proliferation, CellTiter-Glo luminescence, 72 h; at 10 µM; stronger effect = lower value. The method in brief: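 material = primary HUVEC, no more than 12 passages | input = 1250 cells per well | controls = vehicle and MePR control wells | measured by = CTG luminescence | times = 72 h compound incubation | format = collagen-coated 384-well format | read-out = % viability vs DMSO wells | doses = single 10 µM dose, 0.1% DMSO, from 5x medium stock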

Test [5] is described as follows: H69AR cell proliferation blockers – human, duplicate replicates, primary screen (AID 580;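 active = viability at or under a set limit in both replicates, limit being median viability minus 3 SD, cut at about 48% in these data, passing the limit was not always enough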;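 also: 100% = mean luminescence of untreated wells and 0% = no signal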). Conditions: H69AR lung tumor cells viability, ATP luminescence, 72 h; at 10 µM; stronger effect = lower value.
A short description of test [6]: MRP1 drug-resistance reversers in H69AR cells – cell-based, doxorubicin co-treatment, pilot screen (AID 601;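 active = viability loss from added drug above about 55%, and viability with drug at most 40%, in both replicates, limit read from the data, passing the limit was not always enough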). Conditions: CellTiter-Glo, 72 h, at 10 µM; for differential viability (reversal): stronger effect = higher value.
The nature of test [7]: yeast transport mutant growth inhibition pilot in 384-well plates, post-Golgi transport modulator project (AID 636; in the data active = inhibition above about 31%). Conditions: absorbance 615 nm, about 18 h, stronger effect = higher value.
The nature of test [8]: growth suppression of yeast trafficking mutant, preliminary HTS, modulators of trafficking downstream of Golgi apparatus project, 1536-format plate, OD 615 nm (AID 637; in the data active = inhibition above about 30%). Conditions: yeast transport mutant growth, absorbance 615 nm, 18 h; stronger effect = higher value.
Where [9] appears, read: H69AR cells + 2 uM doxorubicin, measured here: viability with 2 uM doxorubicin, stronger effect = lower value.
Setting [10] is: H69AR cells, compound alone cytotoxicity.

The structures appear in SMILES notation. The source made the active and inactive calls.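 The calls were made as follows, unless noted: active = Her2 level under about 52% in both replicate screens, with viability over 70% of control (limit read from the data); inconclusive = Her2 under the limit in one screen only, or viability under 70%; inactive = Her2 level above the set limit.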

Sequence of Receptor tyrosine-protein kinase erbB-2 (Homo sapiens) (P04626 whole entry, looked up): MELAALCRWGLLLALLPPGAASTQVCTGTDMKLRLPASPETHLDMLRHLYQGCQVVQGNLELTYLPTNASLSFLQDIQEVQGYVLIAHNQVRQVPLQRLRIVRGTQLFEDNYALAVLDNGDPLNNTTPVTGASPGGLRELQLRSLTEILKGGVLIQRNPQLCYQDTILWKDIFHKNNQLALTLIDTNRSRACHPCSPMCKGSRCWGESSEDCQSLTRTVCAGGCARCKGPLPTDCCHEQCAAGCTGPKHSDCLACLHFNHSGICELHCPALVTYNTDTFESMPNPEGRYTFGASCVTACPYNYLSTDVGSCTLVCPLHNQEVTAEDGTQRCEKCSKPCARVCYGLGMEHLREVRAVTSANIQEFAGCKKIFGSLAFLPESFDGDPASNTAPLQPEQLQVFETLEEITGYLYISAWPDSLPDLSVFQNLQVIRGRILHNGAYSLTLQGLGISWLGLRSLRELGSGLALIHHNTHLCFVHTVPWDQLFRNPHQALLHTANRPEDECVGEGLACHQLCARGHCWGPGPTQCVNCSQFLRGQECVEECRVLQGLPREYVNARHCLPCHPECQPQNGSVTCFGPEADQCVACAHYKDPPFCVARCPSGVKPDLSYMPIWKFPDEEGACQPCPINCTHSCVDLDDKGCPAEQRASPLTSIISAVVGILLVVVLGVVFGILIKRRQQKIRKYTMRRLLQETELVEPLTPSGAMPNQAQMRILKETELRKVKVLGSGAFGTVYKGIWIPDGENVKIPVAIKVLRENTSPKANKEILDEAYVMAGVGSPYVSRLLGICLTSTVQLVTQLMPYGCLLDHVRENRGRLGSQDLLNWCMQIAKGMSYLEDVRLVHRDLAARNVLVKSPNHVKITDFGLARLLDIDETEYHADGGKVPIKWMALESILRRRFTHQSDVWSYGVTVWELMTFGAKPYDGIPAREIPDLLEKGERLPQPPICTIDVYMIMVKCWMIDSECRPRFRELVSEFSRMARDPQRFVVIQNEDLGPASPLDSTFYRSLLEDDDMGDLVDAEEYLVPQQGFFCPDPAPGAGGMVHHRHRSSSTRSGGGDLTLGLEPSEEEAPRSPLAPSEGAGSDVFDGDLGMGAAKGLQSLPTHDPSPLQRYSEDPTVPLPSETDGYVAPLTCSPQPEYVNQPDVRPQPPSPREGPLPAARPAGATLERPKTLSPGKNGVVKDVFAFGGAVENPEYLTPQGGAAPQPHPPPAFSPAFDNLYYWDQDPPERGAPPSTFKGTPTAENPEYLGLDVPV

Regarding `Cc1nnc(SC(=O)N2c3ccccc3Sc3ccccc32)s1`, the viability in test [1] is 114%; in test [3], 114% (inactive); in test [4], 13.2% (active); in test [5], 1.79% (active); in test [6] (setting [9]), 1.69%; in test [6] (setting [10]), 1.79%. Also, in test [2], the Her2 level is 6.5% (active). Also, the differential viability (reversal) in test [6] (H69AR cells + 2 uM doxorubicin) is 0.105% (inactive). For the same compound, the inhibition was 54% (active) in test [7] and 8.67% (inactive) in test [8].

Take `CCOC(=O)N1CCC(Nc2c(-c3ccc(C)cc3)c(=O)c2=O)CC1`: the viability in test [1] is 88.5%; in test [3], 88.5% (inactive); in test [4], 100% (inactive); in test [5], 94.5% (inactive); in test [6] (setting [9]) it was 83%; in test [6] (setting [10]), 94.5%. Moreover, in test [2], the Her2 level was 100% (inactive). Besides, the differential viability (reversal) in test [6] (H69AR cells + 2 uM doxorubicin) was 11.5% (inactive). The inhibition in test [7] was -8.42% (inactive); in test [8], -8.73% (inactive).

Consider `O=C(c1ccccc1)N1CCN(CC2CC=CCC2)CC1` (stereo not given), for which the viability in test [1] was 82.5%; in test [3] it was 82.5% (inactive); in test [4], 102% (inactive); in test [5] it was 96.1% (inactive); in test [6] (setting [9]), 93.5%; in test [6] (setting [10]) it was 96.1%. In addition, in test [2], the Her2 level is 79% (inactive). Moreover, the differential viability (reversal) in test [6] (H69AR cells + 2 uM doxorubicin) was 2.54% (inactive). Besides, the inhibition in test [7] was -6.05% (inactive); in test [8], 2.5% (inactive).

Consider `CCn1c(CNc2ccc(C)cc2)nnc1SCC(=O)NCc1ccccc1`, for which the viability in test [1] was 89%; in test [3], 89% (inactive); in test [4] it was 91.1% (inactive); in test [5] it was 86.6% (inactive); in test [6] (setting [9]), 87.6%; in test [6] (setting [10]), 86.6%. Moreover, the Her2 level in test [2] is 100% (inactive). Moreover, in test [6] (H69AR cells + 2 uM doxorubicin), the differential viability (reversal) was -0.975% (inactive). Moreover, the inhibition is 0.13% (inactive) in test [7] and 3.93% (inactive) in test [8].

On to `CCSc1nnc(-c2ccc(OC)cc2)o1`, for which the viability in test [1] was 100%; in test [3], 100% (inactive); in test [4], 92.7% (inactive); in test [5], 81.2% (inactive); in test [6] (setting [9]), 91.6%; in test [6] (setting [10]), 81.2%. Also, in test [2], the Her2 level was 93.5% (inactive). For the same compound, the differential viability (reversal) in test [6] (H69AR cells + 2 uM doxorubicin) is -10.4% (inactive). Moreover, the inhibition was -0.51% (inactive) in test [7] and -11% (inactive) in test [8].

Consider `CN1CCN(C(=O)c2cnn3c(C(F)F)cc(C4CC4)nc23)CC1`, for which the viability in test [1] was 95%; in test [3], 95% (inactive); in test [4] it was 103% (inactive); in test [5], 94.4% (inactive); in test [6] (setting [9]), 85.1%; in test [6] (setting [10]) it was 94.4%. In addition, in test [2], the Her2 level is 88.5% (inactive). In addition, the differential viability (reversal) in test [6] (H69AR cells + 2 uM doxorubicin) was 9.3% (inactive). The inhibition in test [7] is -2.63% (inactive); in test [8], 3.23% (inactive).

As to `CCCNC(=O)C1=C(C)C(=O)OC12CCC(C)CC2` (stereo not given), the viability was 94.5% in test [1]; 94.5% (inactive) in test [3]; 87.2% (inactive) in test [4]; 95.3% (inactive) in test [5]; 90.2% in test [6] (setting [9]); 95.3% in test [6] (setting [10]). For the same compound, the Her2 level in test [2] was 102% (inactive). The differential viability (reversal) in test [6] (H69AR cells + 2 uM doxorubicin) is 5.14% (inactive). The inhibition in test [7] was 2.27% (inactive); in test [8], 3.61% (inactive).

Turning to `Cc1nnc(N(C)C(=O)c2cccnc2)s1`, the viability is 110% in test [1]; 110% (inactive) in test [3]; 93.1% (inactive) in test [4]; 88.7% (inactive) in test [5]; 87.5% in test [6] (setting [9]); 88.7% in test [6] (setting [10]). Also, the Her2 level in test [2] was 110% (inactive). For the same compound, in test [6] (H69AR cells + 2 uM doxorubicin), the differential viability (reversal) is 1.22% (inactive). For the same compound, the inhibition in test [7] is 0.96% (inactive); in test [8], 3.33% (inactive).

With `O=C(NCc1cccnc1)c1ccc(Cl)c(Cl)c1`, the viability in test [1] was 89%; in test [3] it was 89% (inactive); in test [4], 95.2% (inactive); in test [5], 96.8% (inactive); in test [6] (setting [9]) it was 87.7%; in test [6] (setting [10]), 96.8%. The Her2 level in test [2] is 75% (inactive). The differential viability (reversal) in test [6] (H69AR cells + 2 uM doxorubicin) is 9.16% (inactive). The inhibition is -1.33% (inactive) in test [7] and 3.61% (inactive) in test [8].

`Cc1ccc(N(Cc2ccco2)C(=O)c2cccc(S(=O)(=O)N(C)C)c2)cc1`: the viability in test [1] is 97.5%; in test [3], 97.5% (inactive); in test [4], 88.4% (inactive); in test [5], 96.7% (inactive); in test [6] (setting [9]), 99.6%; in test [6] (setting [10]) it was 96.7%. Also, the Her2 level in test [2] was 104% (inactive). In test [6] (H69AR cells + 2 uM doxorubicin), the differential viability (reversal) was -2.84% (inactive). The values for the inhibition in test [7] and in test [8] were 0.53% (inactive) and -1% (inactive), respectively.

As for `CCOc1ccc2c(c1)n(CO)c(=S)n2CO`, the viability is 107% in test [1]; 107% (inactive) in test [3]; 83.6% (inactive) in test [4]; 89.6% (inactive) in test [5]; 87.5% in test [6] (setting [9]); 89.6% in test [6] (setting [10]). Moreover, in test [2], the Her2 level is 74% (inactive). In addition, the differential viability (reversal) in test [6] (H69AR cells + 2 uM doxorubicin) was 2.06% (inactive). The inhibition in test [7] was -2.53% (inactive); in test [8], 0.81% (inactive).

`COC(=O)c1cc(=O)n2c(-c3ccc(OC)cc3)csc2n1`: the viability in test [1] was 110%; in test [3], 110% (inactive); in test [4] it was 96.2% (inactive); in test [5] it was 92.6% (inactive); in test [6] (setting [9]), 82.1%; in test [6] (setting [10]) it was 92.6%. For the same compound, the Her2 level in test [2] was 97.5% (inactive). Besides, in test [6] (H69AR cells + 2 uM doxorubicin), the differential viability (reversal) was 10.6% (inactive). The inhibition in test [7] is -4.8% (inactive); in test [8] it was -0.16% (inactive).

In the case of `COc1ccc(N2C(=O)C3CCCN3C2c2ccc(F)cc2)cc1Cl` (stereo not given), the viability was 102% in test [1]; 102% (inactive) in test [3]; 84.2% (inactive) in test [4]; 87.4% (inactive) in test [5]; 88.7% in test [6] (setting [9]); 87.4% in test [6] (setting [10]). Further, the Her2 level in test [2] is 93.5% (inactive). Moreover, the differential viability (reversal) in test [6] (H69AR cells + 2 uM doxorubicin) is -1.33% (inactive). Besides, the inhibition was 0.39% (inactive) in test [7] and -6.94% (inactive) in test [8].

For `COc1cc(N=c2ssnc2Cl)cc(OC)c1`, the viability is 84.5% in test [1]; 84.5% (inactive) in test [3]; 78% (inactive) in test [4]; 3.23% (active) in test [5]; 4.61% in test [6] (setting [9]); 3.23% in test [6] (setting [10]). Besides, the Her2 level in test [2] is 111% (inactive). The differential viability (reversal) in test [6] (H69AR cells + 2 uM doxorubicin) is -1.38% (inactive). For the same compound, the results for the inhibition in test [7] and in test [8] were -5% (inactive) and 0.48% (inactive), respectively.

Turning to `Cc1cc(NS(=O)(=O)c2ccc(NC(=O)C(C)N3C(=O)c4ccccc4C3=O)cc2)nc(C)n1` (stereo not given), the viability in test [1] was 99%; in test [3] it was 99% (inactive); in test [4], 112% (inactive); in test [5], 97.4% (inactive); in test [6] (setting [9]), 91.7%; in test [6] (setting [10]), 97.4%. Besides, the Her2 level in test [2] is 92% (inactive). For the same compound, the differential viability (reversal) in test [6] (H69AR cells + 2 uM doxorubicin) is 5.72% (inactive). Further, the inhibition in test [7] was -2.89% (inactive); in test [8], 5.25% (inactive).

In the case of `COCCNC(=O)c1ccc(CS(=O)(=O)c2ccc(OC)cc2)o1`, the viability in test [1] was 97%; in test [3] it was 97% (inactive); in test [4], 87% (inactive); in test [5], 109% (inactive); in test [6] (setting [9]), 93.5%; in test [6] (setting [10]) it was 109%. For the same compound, the Her2 level in test [2] is 121% (inactive). The differential viability (reversal) in test [6] (H69AR cells + 2 uM doxorubicin) is 15.8% (inactive). Moreover, the inhibition in test [7] is -1.03% (inactive); in test [8], 2.67% (inactive).
